Measurements published in article PMC8994735 (Targeted Oncology, 2021).
Entries after “also recorded” stand apart in the source; their conditions may differ. Where two headings read alike, the source gives them in different places.

What was measured:
[1] = tested on: East Asian patients with advanced nonhematologic malignancies; experiment: Dose-limiting toxicities and MTD/RP2D determination; format: in vivo, human
Procedure, shortened: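 Standard 3 + 3 escalation with planned levels of 2 and 4 mg once daily and 20 and 30 mg once weekly, oral, in 28-day cycles; intermediate doses and expansion to 12 patients were permitted. DLTs were assessed in cycle 1 and covered grade ≥ 3 nonhematologic toxicity (with specified exceptions), defined hematologic events, and < 75% of planned doses given. Evaluable patients received ≥ 75% of planned doses (21 once daily, three once weekly).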

Plasma pharmacokinetics = format: in vivo, human; conditions: for AUC / Cmax / half-life / Tmax: human, oral; for Cmax: Mean Cmax
[2] = tested on: advanced nonhematologic malignancies; experiment: Antitumor activity: disease response by RECIST v1.1; format: in vivo, human
Procedure, shortened: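 Oral dosing once daily (2, 3 or 4 mg) or once weekly (20 or 30 mg) in 28-day cycles. Treatment lasted up to 12 months or until progression, unacceptable toxicity or consent withdrawal. Response was assessed by RECIST v1.1 in the safety analysis set (patients receiving ≥ 1 dose). Analysis was descriptive, with no formal hypothesis testing.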

Western patients = conditions: cited from earlier work
[3] = tested on: nonhematologic malignancies/solid tumors, endometrial cancer; conditions: phase 2 study in endometrial cancer; single-agent 30 mg QW; cited from earlier work

SMILES: CC(C)n1nc(-c2ccc3oc(N)nc3c2)c2c(N)ncnc21 [sapanisertib]
- DLT of grade 3 stomatitis ([1]; 4 mg QD cohort): 2 n
- Dose-limiting toxicities (patients experiencing DLTs) ([1]; 4 mg QD cohort, cycle 1): three
- DLTs ([1]; 20 mg QW dose level): no patients experienced DLTs
- DLTs ([1]; 30 mg QW dose level): no patients experienced DLTs
- Maximum tolerated dose (MTD) ([1]; QD dosing, East Asian patients): 3 mg
- Recommended phase 2 dose (RP2D) ([1]; QD dosing, East Asian patients): 3 mg
- Recommended phase 2 dose (RP2D) ([1]; QW dosing, East Asian patients): 30 mg
- Accumulation in plasma (Plasma pharmacokinetics; QD or QW, any dose level): did not accumulate in plasma to any appreciable extent
- Dose dependence of plasma exposure (AUC and Cmax) (Plasma pharmacokinetics; across all doses): increased linearly across all doses; also recorded: generally linear, dose-dependent
- Time at which peak plasma concentrations were achieved post-dose (Plasma pharmacokinetics; cycle 1 day 1, single dose, both QD and QW arm): 0.5 to 2.0 h
- Geometric mean accumulation ratio of AUC168 (Plasma pharmacokinetics; cycle 1 day 15, 20 mg QW): 1.14
- Geometric mean accumulation ratio of Cmax (Plasma pharmacokinetics; cycle 1 day 15, 20 mg QW): 0.72
- Geometric mean accumulation ratio of AUC168 (Plasma pharmacokinetics; cycle 1 day 15, 30 mg QW): 1.47
- Geometric mean accumulation ratio of Cmax (Plasma pharmacokinetics; cycle 1 day 15, 30 mg QW): 1.36
- Time at which peak plasma concentrations were achieved post-dose (Plasma pharmacokinetics; cycle 1 day 15, QD arm): 0.5 to 3.0 h
- Time at which peak plasma concentrations were achieved post-dose (Plasma pharmacokinetics; cycle 1 day 15, QW arm): 0.5 to 4.1 h
- Geometric mean accumulation ratio of Cmax (Plasma pharmacokinetics; cycle 1 day 15, across all QD dose levels): 0.93–1.30
- AUC (Plasma pharmacokinetics; plasma, Mean AUC24, cycle 1 day 15, QD dosing): 237 to 366 ng·h/mL
- AUC (Plasma pharmacokinetics; plasma, Mean AUC from 0–24 h (AUC24), cycle 1 day 1, across QD doses): 138 to 315 ng·h/mL
- Cmax (Plasma pharmacokinetics; plasma, cycle 1 day 1, across all QD doses): 23.9 to 56.9 ng/mL
- Cmax (Plasma pharmacokinetics; plasma, cycle 1 day 15, across all QD doses): 33.4 to 57.2 ng/mL
- half-life (Plasma pharmacokinetics; plasma, Mean plasma elimination half-life, cycle 1 day 1, across all QD doses): 6 to 6.8 h
- half-life (Plasma pharmacokinetics; plasma, Mean plasma elimination half-life, cycle 1 day 15, across all QD doses): 5.24 to 9.2 h
- Tmax (Plasma pharmacokinetics; plasma, Median Tmax, cycle 1 day 1, across all QD doses): 0.5 to 1 h
- Tmax (Plasma pharmacokinetics; plasma, Median Tmax, cycle 1 day 15, across all QD doses): 1 to 1.5 h
- half-life (Plasma pharmacokinetics; plasma, T1/2, overall, as summarised in the abstract): 5.9 to 7.6 h
- Tmax (Plasma pharmacokinetics; plasma, Tmax, across all doses in both arms): 0.5 to 2.6 h
- Cmax, mean (sd) (Plasma pharmacokinetics; plasma, cycle 1 day 15, QW dose escalation 20 mg, n 3): 207.5 ng/mL
- Best overall response of progressive disease ([2]; QD arm): 45%
- Clinical benefit rate (CR, PR, or SD of any duration) ([2]; QD arm): 45%
- Discontinuation due to progressive disease ([2]; QD arm): 64%
- Best overall response of progressive disease ([2]; QW arm): 33%
- Clinical benefit rate (CR, PR, or SD of any duration) ([2]; QW arm): 67%
- Discontinuation due to progressive disease ([2]; QW arm): 67%
- Patients with stable disease for ≥ 6 months ([2]; all cohorts): Three
- Complete response (CR) or partial response (PR) ([2]; either treatment arm): No patients
- Anti-tumor effect ([2]; heavily pretreated patients, across dosing schedules): Moderate anti-tumor effects and a favorable safety profile were observed with sapanisertib in this heavily pretreated patient population
- RP2D in Western patients (Western patients; QD, Western patient populations): 4 mg
- Lowest RP2D in previous studies in Western patients (Western patients; QD): 4 mg
- Lowest RP2D in previous studies in Western patients (Western patients; QW): 30 mg
- Pre-defined futility threshold [3]: did not meet a pre-defined futility threshold
